In ChEMBL document CHEMBL3525967, “In vitro glucuronidation of the antibacterial triclocarban and its oxidative metabolites” (Drug Metab Dispos, 2012):

What was measured:
[1] = Drug metabolism in human kidney microsomes assessed as N'-glucuronide-triclocarban formation incubated for 5 mins prior to UDPGA addition measured after 5 to 30 mins by LC-UV analysis; assay type: ADME
Summary of the method: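 Pooled human kidney or liver microsomes (liver: 25 mixed-gender donors), 5 µg protein, in 200 µL 100 mM potassium phosphate pH 7.4. Alamethicin pre-treated on ice 15 min. Final 10 µM TCC (2% DMSO), with 10 mM MgCl2 and 10 mM saccharolactone, preincubated 5 min at 37 °C. Started with UDPGA (20 mM stock). Sampled at 5, 10, 15 and 30 min into ACN containing 1 µM DCC internal standard.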

[2] = molecular target: T1, UDP-glucuronosyltransferase 1A8 (Homo sapiens, UniProt Q9HAW9); test: Drug metabolism assessed as human UGT1A8-mediated N'-glucuronide-triclocarban formation expressed in baculovirus infected insect sf9 cells incubated for 5 mins prior to UDPGA addition measured after 5 to 30 mins by LC-UV analysis; assay type: ADME
T1 sequence (Q9HAW9 whole entry): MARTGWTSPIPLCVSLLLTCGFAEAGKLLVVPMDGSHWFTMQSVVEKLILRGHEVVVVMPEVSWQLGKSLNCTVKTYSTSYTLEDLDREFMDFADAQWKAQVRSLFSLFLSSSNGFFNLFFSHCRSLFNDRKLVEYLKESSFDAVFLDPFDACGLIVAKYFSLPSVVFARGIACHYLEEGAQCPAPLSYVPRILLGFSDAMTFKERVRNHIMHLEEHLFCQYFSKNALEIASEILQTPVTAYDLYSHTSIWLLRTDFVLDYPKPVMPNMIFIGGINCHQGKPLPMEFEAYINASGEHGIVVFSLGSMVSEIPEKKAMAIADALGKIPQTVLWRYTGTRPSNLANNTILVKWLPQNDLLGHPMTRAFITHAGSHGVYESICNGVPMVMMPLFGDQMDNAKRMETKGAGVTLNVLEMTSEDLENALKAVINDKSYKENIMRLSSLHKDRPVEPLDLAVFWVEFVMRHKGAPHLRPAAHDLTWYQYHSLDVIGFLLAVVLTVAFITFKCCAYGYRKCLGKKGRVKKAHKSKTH
Summary of the method: (§1)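 Microsomes or UGT Supersomes (5 µg protein) were held 15 min on ice with alamethicin in 100 mM potassium phosphate pH 7.4. TCC was added at 10 µM (2% DMSO) with 10 mM MgCl2 and 10 mM saccharolactone, pre-warmed 5 min at 37 °C, then started with UDPGA. Samples at 5, 10, 15 and 30 min were quenched in ACN. Product was read by LC-UV at 265 nm; rate came from regression over time, three incubations.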

[3] = Drug excretion in human urine; assay type: ADME; conditions: read-out: Drug excretion
[4] = Drug excretion in Sprague-Dawley rat urine assessed as 2'-O-glucuronide-triclocarban formation at 1 mg/kg, po by LC-MS analysis; assay type: ADME, organism-based; set-up: dose 1 mg/kg, route oral; conditions: in vivo
[5] = molecular target: T2, UDP-glucuronosyltransferase 2B17 (Homo sapiens, UniProt O75795); test: Drug metabolism assessed as human UGT2B17-mediated N'-glucuronide-triclocarban formation expressed in baculovirus infected insect sf9 cells incubated for 5 mins prior to UDPGA addition measured after 5 to 30 mins by LC-UV analysis; assay type: ADME; summary of the method: as §1
T2 sequence (O75795 whole entry): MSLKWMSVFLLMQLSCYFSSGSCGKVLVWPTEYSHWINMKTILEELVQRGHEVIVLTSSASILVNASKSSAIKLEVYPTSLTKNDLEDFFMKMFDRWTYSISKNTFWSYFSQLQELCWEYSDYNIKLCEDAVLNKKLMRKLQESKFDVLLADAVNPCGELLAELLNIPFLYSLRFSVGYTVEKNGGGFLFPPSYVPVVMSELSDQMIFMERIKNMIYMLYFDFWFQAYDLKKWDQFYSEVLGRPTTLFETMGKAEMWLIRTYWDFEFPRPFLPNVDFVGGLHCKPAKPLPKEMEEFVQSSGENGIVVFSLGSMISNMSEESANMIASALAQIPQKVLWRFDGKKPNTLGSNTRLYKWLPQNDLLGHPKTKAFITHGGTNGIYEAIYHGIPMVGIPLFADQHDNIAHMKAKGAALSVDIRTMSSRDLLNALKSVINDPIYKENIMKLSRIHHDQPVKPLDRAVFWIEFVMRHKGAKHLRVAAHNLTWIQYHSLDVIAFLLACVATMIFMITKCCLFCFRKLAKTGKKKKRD

[6] = Drug excretion in Sprague-Dawley rat urine assessed as 6-O-glucuronide-triclocarban formation at 1 mg/kg, po by LC-MS analysis; assay type: ADME, organism-based; set-up: dose 1 mg/kg, route oral; conditions: in vivo
[7] = molecular target: T3, UDP-glucuronosyltransferase 2B7 (Homo sapiens, UniProt P16662); test: Drug metabolism assessed as human UGT2B7-mediated N-glucuronide-triclocarban formation expressed in baculovirus infected insect sf9 cells incubated for 5 mins prior to UDPGA addition measured after 5 to 30 mins by LC-UV analysis; assay type: ADME; summary of the method: as §1
T3 sequence (P16662 whole entry): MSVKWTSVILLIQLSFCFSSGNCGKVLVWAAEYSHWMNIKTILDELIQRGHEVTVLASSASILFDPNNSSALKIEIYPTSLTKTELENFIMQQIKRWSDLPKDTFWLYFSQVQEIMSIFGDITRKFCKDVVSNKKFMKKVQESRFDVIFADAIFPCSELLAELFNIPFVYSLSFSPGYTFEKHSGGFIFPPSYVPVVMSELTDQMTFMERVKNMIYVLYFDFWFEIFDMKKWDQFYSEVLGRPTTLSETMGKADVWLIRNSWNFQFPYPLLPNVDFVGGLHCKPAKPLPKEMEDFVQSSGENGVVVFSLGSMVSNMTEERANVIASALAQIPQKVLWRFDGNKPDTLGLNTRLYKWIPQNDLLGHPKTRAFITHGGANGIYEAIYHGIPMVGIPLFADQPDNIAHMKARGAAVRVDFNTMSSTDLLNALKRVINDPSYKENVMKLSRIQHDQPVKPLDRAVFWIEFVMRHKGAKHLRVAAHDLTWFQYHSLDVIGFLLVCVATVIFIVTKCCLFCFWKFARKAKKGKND

[8] = system: Liver microsome; test: Drug metabolism in Sprague-Dawley rat liver microsomes assessed as N-glucuronide-triclocarban formation incubated for 5 mins prior to UDPGA addition measured after 5 to 30 mins by LC-UV analysis; assay type: ADME; summary of the method: as §1
[9] = molecular target: T3, UDP-glucuronosyltransferase 2B7; test: Drug metabolism assessed as human UGT2B7-mediated N'-glucuronide-triclocarban formation expressed in baculovirus infected insect sf9 cells incubated for 5 mins prior to UDPGA addition measured after 5 to 30 mins by LC-UV analysis; assay type: ADME; summary of the method: as §1
[10] = Drug metabolism in human intestinal microsomes assessed as N-glucuronide-triclocarban formation incubated for 5 mins prior to UDPGA addition measured after 5 to 30 mins by LC-UV analysis; assay type: ADME, Intestine, Microsome; summary of the method: as §1
[11] = Drug metabolism in cynomolgus monkey liver microsomes after 30 mins by LC-ESI-MS analysis; assay type: ADME, Macaca fascicularis
Summary of the method: (§2)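 2'-OH-TCC at 0.2, 0.5, 1, 2, 3, 5, 10 and 50 µM incubated with liver microsomes (alamethicin, MgCl2, saccharolactone, UDPGA; 37 °C), sampled at 5, 10, 15 and 30 min. Samples ≥5 µM diluted 1:9 in ACN; LC-ESI-MS. KM and vmax fitted from rate vs concentration; intrinsic clearance derived from these; mean and SD of three.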

[12] = Intrinsic clearance in cynomolgus monkey liver microsomes after 30 mins by LC-ESI-MS analysis; assay type: ADME, Macaca fascicularis; conditions: 0.5 h; summary of the method: as §2

| Km at 0.5 h ([11]; liver microsomes) | Vmax ([11]; microsomes, 0.5 h) | CLH [12] | SMILES | Drug metabolism [1] | Drug metabolism [2] | dose excreted [3] | Drug excretion [4] | Drug metabolism [5] | Drug excretion [6] | Drug metabolism [7] | Drug metabolism [8] | Drug metabolism [9] | Drug metabolism [10] |
| --- | --- | --- | --- | --- | --- | --- | --- | --- | --- | --- | --- | --- | --- |
| – | – | – | O=C(Nc1ccc(Cl)cc1)Nc1ccc(Cl)c(Cl)c1 [TRICLOCARBAN] | metabolite_not_detected | metabolite_not_detected | 25% | metabolite_detected | metabolite_not_detected | metabolite_detected | metabolite_not_detected | metabolite_not_detected | metabolite_not_detected | metabolite_not_detected |
| 1400 nM | 26.7 nmol/min/mg | 19.1 mL/min/mg | O=C(Nc1ccc(Cl)c(Cl)c1)Nc1ccc(Cl)cc1O | – | – | – | – | – | – | – | – | – | – |
